This is an account of results in ChEMBL document CHEMBL4028907, “Semisynthesis and Biological Evaluation of Xanthone Amphiphilics as Selective, Highly Potent Antifungal Agents to Combat Fungal Resistance” (J Med Chem, 2017).

SMILES strings stand for the structures. ≈ marks a conversion by molar mass, not a printed value. A value given as a limit tells only on which side of the number the result lay.

Assay [1] deals with Candida albicans. In words: Antifungal activity against Candida albicans ATCC 10231 after 24 hrs by two fold serial dilution method. The conditions noted are these: ATCC 10231, 24 h. In kind it is functional. Put shortly: (§1)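 Candida grown on Sabouraud dextrose agar at 35 °C for 24 h, adjusted to ~5×10^3 CFU/mL. Two-fold dilutions from 100 to 0.78 μg/mL in Sabouraud dextrose broth, incubated at 35 °C for 24 h. MIC is the lowest concentration inhibiting growth by eye and by OD600. CLSI-based with minor modifications.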

The subject of assay [2] is Candida albicans. In words: Fungicidal activity against drug resistant Candida albicans DF2672R at 1 time MIC after 1 hr by time kill assay relative to control. In kind it is functional. The method in brief: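 Cells at 10^5–10^6 CFU/mL exposed to 1×, 2×, 4× or 8× MIC at 35 °C. Samples taken at 0.5, 1, 2, 4, 8 and 24 h, serially diluted in PBS and plated on SDA. CFU counted after 24 h at 35 °C; biological replicates.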

The nature of assay [3]: Cytotoxicity against human corneal fibroblasts assessed as reduction in cell viability after 4 hrs by LDH assay. In kind it is cell-based. The conditions noted are these: Corneal fibroblast. Put shortly: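 LDH release assay on human corneal fibroblasts seeded at 10000 cells per well, exposed to a range of compound concentrations up to 100 μM. 1% Triton X-100 served as positive control and 0.5% DMSO as negative control; biological replicates.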

The subject of assay [4] is Candida albicans. Put plainly: Synergistic antifungal activity against drug resistant Candida albicans DF2672R after 24 hrs in presence of natamycin by checkerboard assay. In kind it is functional. Put shortly:
(§2)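 Checkerboard combination of each compound with a second antifungal, following a previously reported procedure. FIC = MIC of A in combination/MIC of A alone + MIC of B in combination/MIC of B alone.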

Assay [5] has as its system Fusarium oxysporum. Put plainly: Antifungal activity against Fusarium oxysporum 64530 after 48 hrs by two fold serial dilution method. In kind it is functional. The conditions noted are these: Fusarium oxysporum, 64530, 48 h. Put shortly: (§3)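 Moulds grown on potato dextrose agar, 30 °C, 4 days; inoculum adjusted to about 5×10^3 CFU/mL. Two-fold serial dilutions in RPMI-1640 broth, 100 to 0.78 μg/mL final, mixed with equal volume of cell suspension; incubated 30 °C, 48 h. MIC = lowest concentration inhibiting growth, judged visually and by OD530.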

The test system of assay [6] is Candida albicans. In words: Antifungal activity against Candida albicans ATCC24433 after 24 hrs by two fold serial dilution method. The class given is functional. The note with it: ATCC24433, 24 h. Put shortly:
as §1

Assay [7] relates to Fusarium oxysporum. Put plainly: Antifungal activity against Fusarium oxysporum MYA3461 after 48 hrs by two fold serial dilution method. The class given is functional. The note with it: MYA3461, 48 h. Put shortly: as §3
Assay [8] relates to Aspergillus flavus. Put plainly: Antifungal activity against Aspergillus flavus TCC 204304 after 48 hrs by two fold serial dilution method. The conditions noted are these: TCC 204304, 48 h. The class given is functional. The method in brief:
as §3

The test system of assay [9] is Lipid bilayer. In words: Induction of membrane permiablization in calcein loaded DOPC/DOPE/PI large unilamellar vesicles assessed as calcein leakage at 1:8 compound to lipid ratio after 1 to 2 hrs by […] fluorescence assay relative to control. The method in brief: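 LUVs (DOPC/DOPE/PI 2:1:1 with 15 wt % ergosterol, about 100 nm) made by film hydration and extrusion, loaded with 80 mM calcein in HEPES buffer pH 7.4. Free dye removed by G-50 column. Compound added in 0.5% DMF at 50 μM final phospholipid. Emission read at 520 nm (excitation 490 nm); leakage normalized to 1% Triton X-100.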

The test system of assay [10] is Aspergillus brasiliensis. In words: Antifungal activity against Aspergillus brasiliensis TCC16404 after 48 hrs by two fold serial dilution method. In kind it is functional. The note with it: TCC16404, 48 h. Put shortly: as §3
Assay [11] deals with Staphylococcus aureus. In words: Antibacterial activity against methicillin resistant Staphylococcus aureus DM21455 by two fold serial dilution method. In kind it is functional. Put shortly: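 Broth microdilution per CLSI guidelines with minor modifications, run in Mueller−Hinton broth; MIC is the lowest concentration giving no visible growth.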
The subject of assay [12] is Candida albicans. Put plainly: Antifungal activity against drug resistant Candida albicans DF2672R infected C57BL6 mouse cornea at 0.2% administered topically for every 20 mins during the first hour and every 1 hr during the next 6 hrs by serial dilution method. The class given is functional. Put shortly:
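C57BL6 mice aged 7–8 weeks (19–23 g), immunosuppressed with cyclophosphamide 100 mg/kg ip at 4 days and 1 day before infection and on day 1 after. Left cornea scratched under xylazine/ketamine, then 20 μL of ~5×10^7 CFU/mL yeast in PBS applied. Treatment started 1 day later; PBS served as control; four mice per group. Corneal fungal load counted by serial dilution plating on SDA.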

Assay [13] concerns Aspergillus flavus. In words: Antifungal activity against Aspergillus flavus TCC MYA3631 after 48 hrs by two fold serial dilution method. The class given is functional. The note with it: TCC MYA3631, 48 h. The method in brief: as §3
Assay [14] concerns Fusarium solani. Put plainly: Antifungal activity against Fusarium solani MYA3636 after 48 hrs by two fold serial dilution method. The note with it: MYA3636, 48 h. In kind it is functional. The method in brief:
as §3

The test system of assay [15] is Candida albicans. In words: Synergistic antifungal activity against drug resistant Candida albicans DF2672R after 24 hrs in presence of terbinafine by checkerboard assay. In kind it is functional. Put shortly:
as §2

Take `COc1c(OCC(O)CNC(=N)N)cc2oc3cc(OCC(O)CNC(=N)N)c(CC=C(C)C)c(O)c3c(=O)c2c1CC=C(C)C` (stereo not given): the MIC (usually the smallest concentration in the dilution series that meets the test's criterion for growth inhibition) in assay [1] was determined as 0.78 mg/L (≈ 1.22 µM); in [5] it was 3.13 mg/L (≈ 4.88 µM); in [6], 0.78 mg/L (≈ 1.22 µM); in [7] it was 1.56 mg/L (≈ 2.43 µM); in [8], 6.25 mg/L (≈ 9.75 µM); in assay [10], 3.13 mg/L (≈ 4.88 µM). Also, the values for the MIC in assay [11], in assay [13] and in assay [14] were 1.56 to 3.13 mg/L (≈ 2.43 to 4.88 µM), 6.25 mg/L (≈ 9.75 µM) and 3.13 mg/L (≈ 4.88 µM), respectively. The Activity is 91% in assay [2], 43.8% in [9] and 92.8% in assay [12]. In addition, the IC50 (in general, the concentration that inhibits the measured activity by half) in assay [3] is over 100 µM. For the same molecule, the “fractional inhibitory concentration index (FICI)” value was 1.08 in [4] and 0.44 in assay [15].
